In ChEMBL document CHEMBL4130545, “Lupane-Type Triterpenes of Phoradendron vernicosum” (J Nat Prod, 2017) one finds CC50, IC50 and selectivity ratio data, which are given here for four compounds.

Series [1] deals with HeLa. The series is described as follows: Cytotoxic activity in human HeLa cells by sulforhodamine B assay. Type of series: functional. The procedure, abridged:
(§1)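 Cell lines grown in D-MEM with 10% (v/v) FBS, 100 U/mL penicillin G and 100 μg/mL streptomycin at 37 °C, 5% CO2, 95% humidity. Cytotoxicity was measured by the Skehan method. CC50 was taken as the concentration that reduces cell growth by 50%. Docetaxel served as positive control, and each test was run in triplicate.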
On the technique in general: The SRB assay estimates cell density from bound dye.

The subject of series [2] is SiHa. The experiment in a line: Cytotoxic activity in human SiHa cells by sulforhodamine B assay. Type of series: functional. The procedure, abridged:
as §1

For series [3], the system named is MCF7. The series is described as follows: Cytotoxic activity in human MCF7 cells by sulforhodamine B assay. Type of series: functional. In outline: as §1
The subject of series [4] is MDA-MB-231. The experiment in a line: Cytotoxic activity in human MDA-MB-231 cells by sulforhodamine B assay. The class given is functional. In outline: as §1
Series [5] deals with DU-145. The experiment in a line: Cytotoxic activity in human DU145 cells by sulforhodamine B assay. Type of series: functional. The procedure, abridged: as §1
Series [6] has as its system KB. The series is described as follows: Cytotoxic activity in human KB cells by sulforhodamine B assay. Type of series: functional. In outline: as §1
Series [7] concerns HEp-2. The series is described as follows: Cytotoxic activity in human Hep2 cells by sulforhodamine B assay. The class given is functional. In outline:
as §1

Series [8] is described as follows: Cytotoxic activity in African green monkey Vero cells by sulforhodamine B assay. The class given is cell-based. The note with it: chlorocebus sabaeus. In outline:
(§2)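 Cells grown in D-MEM with 10% (v/v) FBS, 100 U/mL penicillin G and 100 μg/mL streptomycin, at 37 °C under 5% CO2 and 95% humidity. Cytotoxic and antiproliferative effects were measured by the sulforhodamine B method of Skehan et al. CC50 (cytotoxic) or IC50 (antiproliferative) is the concentration giving 50% growth reduction. Docetaxel was the positive control. Triplicate tests.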

The nature of series [9]: Cytotoxic activity in HEK293 cells by sulforhodamine B assay. Type of series: cell-based. The note with it: human. The procedure, abridged:
as §2

The subject of series [10] is HeLa. The experiment in a line: Antiproliferative activity in human HeLa cells by sulforhodamine B assay. Type of series: functional, cell-based. In outline: as §2
For series [11], the system named is SiHa. The experiment in a line: Antiproliferative activity in human SiHa cells by sulforhodamine B assay. The class given is functional, cell-based. In outline:
as §2

For series [12], the system named is MCF7. The series is described as follows: Antiproliferative activity in human MCF7 cells by sulforhodamine B assay. The class given is functional, cell-based. The procedure, abridged:
as §2

The subject of series [13] is MDA-MB-231. The series is described as follows: Antiproliferative activity in human MDA-MB-231 cells by sulforhodamine B assay. The class given is functional, cell-based. In outline:
as §2

Series [14] has as its system DU-145. The series is described as follows: Antiproliferative activity in human DU145 cells by sulforhodamine B assay. The class given is functional, cell-based. The procedure, abridged:
as §2

Series [15] has as its system KB. The series is described as follows: Antiproliferative activity in human KB cells by sulforhodamine B assay. The class given is functional, cell-based. The procedure, abridged:
as §2

Series [16] concerns HEp-2. The experiment in a line: Antiproliferative activity in human Hep2 cells by sulforhodamine B assay. The class given is functional, cell-based. In outline: as §2
The next series concerns Vero. The experiment in a line: Antiproliferative activity in African green monkey Vero cells by sulforhodamine B assay. The class given is cell-based. The note with it: Chlorocebus sabaeus. In outline: as §2
The subject of a further series is HEK293. The series is described as follows: Antiproliferative activity in HEK293 cells by sulforhodamine B assay. The settings on record: Homo sapiens. Type of series: cell-based. In outline:
as §2

The nature of series [17]: Selectivity index, ratio of cytotoxic CC50 for African green monkey Vero cells to cytotoxic CC50 for human HeLa cells. The class given is toxicity. The note with it: Vero cells versus HeLa cells, read-out: Selectivity Index. In outline:
(§3)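 Selectivity index for harmfulness to normal cells: the normal-cell (Vero or HEK293) CC50 or IC50 over the cancer-cell value from the same assay type. Each value is from sulforhodamine B growth-reduction tests done in triplicate in D-MEM/10% FBS at 37 °C, 5% CO2.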

The nature of series [18]: Selectivity index, ratio of cytotoxic CC50 for African green monkey Vero cells to cytotoxic CC50 for human SiHa cells. The class given is toxicity. The settings on record: Vero cells versus SiHa cells, read-out: Selectivity Index. In outline: as §3
Series [19] in a line: Selectivity index, ratio of cytotoxic CC50 for African green monkey Vero cells to cytotoxic CC50 for human MCF7 cells. Type of series: toxicity. The settings on record: Vero cells versus MCF7 cells, read-out: Selectivity Index. In outline:
as §3

Series [20] is described as follows: Selectivity index, ratio of antiproliferative IC50 for African green monkey Vero cells to antiproliferative IC50 for human HeLa cells. The class given is toxicity. The note with it: Vero cells versus HeLa cells, read-out: Ratio IC50. In outline: as §3
Series [21] can be described thus: Selectivity index, ratio of antiproliferative IC50 for African green monkey Vero cells to antiproliferative IC50 for human SiHa cells. The settings on record: Vero cells versus SiHa cells, read-out: Ratio IC50. The class given is toxicity. The procedure, abridged:
as §3

Series [22] can be described thus: Selectivity index, ratio of antiproliferative IC50 for African green monkey Vero cells to antiproliferative IC50 for human MCF7 cells. The class given is toxicity. The note with it: Vero cells versus MCF7 cells, read-out: Ratio IC50. The procedure, abridged: as §3

For orientation: CC50 means the concentration at which the toxic effect on the cells reaches its halfway point. The term IC50 denotes the concentration needed to halve the response being measured. For the compound `C=C(C)[C@@H]1CC[C@]2(C(=O)O)CC[C@]3(C)[C@H](CC[C@@H]4[C@@]5(C)CCC(=O)C(C)(C)[C@@H]5CC[C@]43C)[C@@H]12` [BETUNOLIC ACID], the CC50 in the series with HeLa [1] is greater than 500 µM; with SiHa [2], 117 µM; with MCF7 [3], greater than 500 µM; with MDA-MB-231 [4], 60.9 µM; with DU-145 [5], 139 µM; with KB [6], greater than 500 µM. Moreover, the CC50 (with HEp-2 [7]; in [8]; in series [9]) was greater than 500 µM throughout. Moreover, the IC50 with HeLa [10], in the series with SiHa [11], in the series on MCF7 [12], in the series on MDA-MB-231 [13], in the series on DU-145 [14] and in the series with KB [15] was greater than 500 µM throughout. Also, the IC50 in the series with HEp-2 [16], with Vero and in the series with HEK293 was greater than 500 µM in each case.
In the case of `C=C(C)[C@@H]1CC[C@]2(C(=O)O)CC[C@]3(C)[C@H](CC[C@@H]4[C@@]5(C)CC[C@@H](O)C(C)(C)[C@@H]5CC[C@]43C)[C@@H]12` [EPIBETULINIC ACID], the CC50 in the series on HeLa [1] is 118 µM; with SiHa [2], 113 µM; in the series with MCF7 [3] it was 154 µM; with MDA-MB-231 [4], greater than 500 µM; with DU-145 [5], greater than 500 µM; in the series on KB [6], greater than 500 µM. Also, the results for the CC50 (with HEp-2 [7]; in series [8]; in series [9]) were greater than 500 µM, 107 µM and greater than 500 µM, respectively. Also, the selectivity ratio in series [17] amounted to 0.9; in series [18] it was 0.9; in [19], 0.7; in [20] it was 1.3; in series [21] it was 1; in [22] it was 1.2. The IC50 in the series with HeLa [10] was 91.8 µM; in the series with SiHa [11] it was 117 µM; with MCF7 [12] it was 91.6 µM; in the series on MDA-MB-231 [13] it was greater than 500 µM; in the series with DU-145 [14], greater than 500 µM; with KB [15], greater than 500 µM. In addition, the IC50 is greater than 500 µM in the series with HEp-2 [16], 117 µM with Vero and greater than 500 µM in the series on HEK293.
Take `C=C(C)[C@@H]1CC[C@]2(C)CC[C@]3(C)[C@H](CC[C@@H]4[C@@]5(C)CCC(=O)C(C)(C)[C@@H]5CC[C@]43C)[C@@H]12` [LUPENONE]: the CC50 with HeLa [1], in the series with SiHa [2], in the series with MCF7 [3], in the series on MDA-MB-231 [4], with DU-145 [5] and in the series on KB [6] was greater than 500 µM throughout. The CC50 (with HEp-2 [7]; in [8]; in [9]) was greater than 500 µM throughout. In addition, the IC50 in the series with HeLa [10], with SiHa [11], in the series on MCF7 [12], in the series with MDA-MB-231 [13], with DU-145 [14] and in the series with KB [15] was greater than 500 µM throughout. In addition, the 50% inhibitory concentration (IC50) in the series on HEp-2 [16], with Vero and in the series on HEK293 was greater than 500 µM each time.
Turning to `CC1(C)CC[C@]2(C(=O)O)CC[C@]3(C)C(=CC[C@@H]4[C@@]5(C)CC[C@H](O)C(C)(C)[C@@H]5CC[C@]43C)[C@@H]2C1` [OLEANOLIC_ACID], the CC50 is greater than 500 µM in the series on HeLa [1]; 109 µM with SiHa [2]; greater than 500 µM in the series on MCF7 [3]; 106 µM with MDA-MB-231 [4]; 65.6 µM in the series on DU-145 [5]; greater than 500 µM in the series with KB [6]. Also, the CC50 (with HEp-2 [7]; in [8]; in series [9]) was greater than 500 µM in each case. Further, the IC50 was 204 µM in the series with HeLa [10]; 110 µM in the series with SiHa [11]; greater than 500 µM with MCF7 [12]; 134 µM in the series on MDA-MB-231 [13]; 124 µM in the series on DU-145 [14]; greater than 500 µM with KB [15]. The IC50 in the series on HEp-2 [16], with Vero and in the series with HEK293 was greater than 500 µM throughout.
